Results: ChEMBL document CHEMBL5252513, “Identification of a Benzoisoxazoloazepine Inhibitor (CPI-0610) of the Bromodomain and Extra-Terminal (BET) Family as a Candidate for Human Clinical Trials” (J Med Chem, 2016)
pIC50: −log10 of the molar value. Active and inactive are the calls of the source. The calls are words filed in the database; no cut-off is given here.

Legend:
[1] = Toxicity in rat assessed as degeneration of testicular seminiferous epithelium at 2 to 20 mg/kg,po QD consecutive for 14 days followed by 2 weeks recovery period; assay type: organism-based; settings: in vivo, 336 h, dose 2-20 mg/kg, time 14 day
In short: (§1)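 Oral suspension given once daily for 14 consecutive days (rat 2, 6, 20 mg/kg; dog 2, 4, 6 mg/kg) in dose range-finding and GLP repeat-dose studies, GLP arms with an added 2-week recovery period; histopathology and clinical pathology findings recorded.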

[2] = Cmax in rat at 5 mg/kg,po; assay type: ADME, organism-based; design: dose 5 mg/kg, route po; settings: in vivo
[3] = Tmax in mouse at 30 mg/kg,po; assay type: ADME, organism-based; settings: in vivo
[4] = Unbound clearance in dog at 0.5 mg/kg,iv; assay type: ADME, organism-based, Canis lupus familiaris; settings: in vivo
MV4-11 [5] = experiment: In vivo inhibition of BRD4 in human MV4-11 cells xenografted in BALB/c mouse assessed as reduction in cellular MYC mRNA expression level in tumor at 15 mg/kg,sc BID and measured at 4 hrs by PCR anlaysis; assay type: functional, organism-based
In short: (§2)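 Pharmacodynamic study in MV-4-11 AML mouse xenograft. Dosing was 15 mg/kg subcutaneous twice daily. At 4, 8 and 12 h after the second dose, MYC mRNA was measured against vehicle, and compound levels were measured in plasma and tumor. Free plasma concentration was estimated alongside total levels.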

[6] = Unbound Cmax in human patient with progression lymphoma at 300 mg,po QD consecutively for 14 days; assay type: ADME; settings: in vivo, 336 h, time 14 day
In short: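 Oral dosing in patients with hematologic malignancies, cycles at escalating doses; 300 mg cohort sampled at day 14. Unbound Cmax = free fraction × Cmax.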

[7] = AUC (0 to infinity) in mouse at 10 mg/kg,sc; assay type: ADME, organism-based; design: dose 10 mg/kg, route sc; settings: in vivo
[8] = Toxicity in dog assessed as degeneration of testicular seminiferous epithelium at 2 to 6 mg/kg,po QD consecutive for 14 days followed by 2 weeks recovery period; assay type: organism-based, Canis lupus familiaris; settings: in vivo, 336 h, dose 2-6 mg/kg, time 14 day; in short: as §1
[9] = Protein binding in rat plasma; assay type: ADME, cell-free; settings: read-out: PPB (converted)
[10] = target: T1, SWI/SNF-related matrix-associated actin-dependent regulator of chromatin subfamily A member 4 (Homo sapiens, UniProt P51532); experiment: Binding affinity to BRG1 bromodomain (unknown origin) incubated for 60 mins by TR-FRET assay
[11] = AUC (0 to infinity) in mouse at 30 mg/kg,po; assay type: ADME, organism-based; design: dose 30 mg/kg, route po; settings: in vivo
[12] = AUC (0 to 24 hrs) in human patient with progression lymphoma at 300 mg,po QD and measured after 24 hrs; assay type: ADME; design: time 24 hrs, dose 300 mg, route po; settings: in vivo
In short: (§3)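 Phase I trial in patients with hematologic malignancies, oral dosing once daily with escalating cohorts; values are from the 300 mg dose on day 14. AUC0-24 was taken as exposure over 24 h. Apparent clearance was calculated as Dose/AUC0-24.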

[13] = Intrinsic clearance in human liver microsomes; assay type: ADME, Microsome; settings: read-out: CLH
MV4-11 [14] = experiment: Antitumor activity against human MV4-11 cells xenografted in BALB/c mouse assessed as tumor growth inhibition at 60 mg/kg,po QD for 28 days; assay type: functional; settings: MV4-11, 672 h, time 28 day, read-out: TGI
In short: (§4)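 Single-agent efficacy in MV-4-11 AML mouse xenograft. Tumor volume (mm3) and percent body-weight change were tracked over the treatment days.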

[15] = Cmax in human patient with progression lymphoma at 300 mg,po QD consecutively for 14 days; assay type: ADME; design: time 14 day, dose 300 mg, route po; settings: in vivo; in short: as §3
[16] = Tmax in rat at 5 mg/kg,po; assay type: ADME, organism-based; settings: in vivo
[17] = Oral bioavailability in rat at 5 mg/kg; assay type: ADME, organism-based; settings: in vivo
[18] = target: Histone acetyltransferase KAT2B (Homo sapiens, UniProt Q92831); experiment: Displacement of biotinylated JQ1 from PCAF bromodomain (unknown origin) incubated for 20 mins by AlphaLISA assay
MV4-11 [19] = experiment: Antitumor activity against human MV4-11 cells xenografted in BALB/c mouse assessed as modest tumor growth inhibition at 10 mg/kg,sc BID for 28 days; assay type: functional, organism-based; settings: time 28.0 day
MV4-11 [20] = experiment: In vivo inhibition of BRD4 in human MV4-11 cells xenografted in BALB/c mouse assessed as reduction in cellular MYC mRNA expression level in tumor at 15 mg/kg,sc BID and measured for 8 to 12 hrs by PCR anlaysis; assay type: functional, organism-based; settings: time 8-12 hrs; in short: as §2
[21] = target: T1, SWI/SNF-related matrix-associated actin-dependent regulator of chromatin subfamily A member 4; experiment: Displacement of biotinylated JQ1 from BRG1 bromodomain (unknown origin) incubated for 20 mins by AlphaLISA assay
[22] = Cmax in dog at 2.5 mg/kg,po; assay type: ADME, organism-based, Canis lupus familiaris; design: dose 2.5 mg/kg, route po; settings: in vivo
[23] = Intrinsic clearance in dog liver microsomes; assay type: ADME, Canis lupus familiaris, Microsome; settings: read-out: CLH
[24] = Volume of distribution at steady state in rat at 1 mg/kg,iv; assay type: ADME, organism-based; settings: in vivo, read-out: Vdss
[25] = AUC (0 to infinity) in dog at 2.5 mg/kg,po; assay type: ADME, organism-based, Canis lupus familiaris; design: dose 2.5 mg/kg, route po; settings: in vivo
MV4-11 [26] = experiment: In vivo inhibition of BRD4 in human MV4-11 cells xenografted in BALB/c mouse assessed as reduction in cellular MYC mRNA expression level in plasma at 15 mg/kg,sc BID and measured for 8 to 12 hrs by PCR anlaysis; assay type: functional, organism-based; settings: time 8-12 hrs; in short: as §2
[27] = Toxicity in rat assessed as GI mucosal erosion at 2 to 20 mg/kg,po QD consecutive for 14 days followed by 2 weeks recovery period; assay type: organism-based; settings: in vivo, 336 h, dose 2-20 mg/kg, time 14 day; in short: as §1
[28] = Toxicity in rat assessed as GI mucosal ulceration at 2 to 20 mg/kg,po QD consecutive for 14 days followed by 2 weeks recovery period; assay type: organism-based; settings: in vivo, 336 h, dose 2-20 mg/kg, time 14 day; in short: as §1
[29] = Initial plasma concentration in human patient with progression lymphoma at 300 mg,po QD and measured after 24 hrs; assay type: ADME; settings: read-out: C0
In short: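 Trough plasma concentration taken as concentration at 24 h after oral dosing, 300 mg cohort, patients with hematologic malignancies.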

[30] = Clearance in rat assessed as liver blood flow at 1 mg/kg,iv; assay type: ADME, organism-based; settings: in vivo
[31] = Toxicity against BALB/c mouse plasma xenografted with human MV4-11 cells assessed as body weight loss at 30 mg/kg,po BID for 28 days; assay type: organism-based; settings: in vivo, 672 h, time 28 day
In short: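 Body weight change (%) followed in MV-4-11 AML mouse xenograft during 28 days of oral single-agent dosing (30 mg/kg once or twice daily, 60 mg/kg once daily), vehicle PO BID as control.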

MV4-11 [32] = experiment: Antitumor activity against human MV4-11 cells xenografted in BALB/c mouse assessed as tumor growth inhibition at 30 mg/kg,po QD for 28 days; assay type: functional; settings: MV4-11, 672 h, time 28 day, read-out: TGI; in short: as §4
MV4-11 [33] = experiment: Antitumor activity against human MV4-11 cells xenografted in BALB/c mouse assessed as tumor growth inhibition at 30 mg/kg,po BID for 28 days; assay type: functional; settings: MV4-11, 672 h, time 28 day, read-out: TGI; in short: as §4
[34] = Clearance in dog assessed as liver blood flow at 0.5 mg/kg,iv; assay type: ADME, organism-based, Canis lupus familiaris; settings: in vivo
[35] = Tmax in dog at 2.5 mg/kg,po; assay type: ADME, organism-based, Canis lupus familiaris; settings: in vivo
[36] = Unbound AUC in mouse at 30 mg/kg,po; assay type: ADME, organism-based; settings: in vivo
CREB-binding protein = CREB-binding protein (Homo sapiens, UniProt Q92793); experiment: Displacement of biotinylated JQ1 from CBP bromodomain (unknown origin) incubated for 20 mins by AlphaLISA assay
[37] = Toxicity in dog assessed as lymphoid depletion at 2 to 6 mg/kg,po QD consecutive for 14 days followed by 2 weeks recovery period; assay type: organism-based, Canis lupus familiaris; settings: in vivo, 336 h, dose 2-6 mg/kg, time 14 day; in short: as §1
[38] = AUC (0 to infinity) in rat at 5 mg/kg,po; assay type: ADME, organism-based; design: dose 5 mg/kg, route po; settings: in vivo

T1 sequence (P51532 whole entry): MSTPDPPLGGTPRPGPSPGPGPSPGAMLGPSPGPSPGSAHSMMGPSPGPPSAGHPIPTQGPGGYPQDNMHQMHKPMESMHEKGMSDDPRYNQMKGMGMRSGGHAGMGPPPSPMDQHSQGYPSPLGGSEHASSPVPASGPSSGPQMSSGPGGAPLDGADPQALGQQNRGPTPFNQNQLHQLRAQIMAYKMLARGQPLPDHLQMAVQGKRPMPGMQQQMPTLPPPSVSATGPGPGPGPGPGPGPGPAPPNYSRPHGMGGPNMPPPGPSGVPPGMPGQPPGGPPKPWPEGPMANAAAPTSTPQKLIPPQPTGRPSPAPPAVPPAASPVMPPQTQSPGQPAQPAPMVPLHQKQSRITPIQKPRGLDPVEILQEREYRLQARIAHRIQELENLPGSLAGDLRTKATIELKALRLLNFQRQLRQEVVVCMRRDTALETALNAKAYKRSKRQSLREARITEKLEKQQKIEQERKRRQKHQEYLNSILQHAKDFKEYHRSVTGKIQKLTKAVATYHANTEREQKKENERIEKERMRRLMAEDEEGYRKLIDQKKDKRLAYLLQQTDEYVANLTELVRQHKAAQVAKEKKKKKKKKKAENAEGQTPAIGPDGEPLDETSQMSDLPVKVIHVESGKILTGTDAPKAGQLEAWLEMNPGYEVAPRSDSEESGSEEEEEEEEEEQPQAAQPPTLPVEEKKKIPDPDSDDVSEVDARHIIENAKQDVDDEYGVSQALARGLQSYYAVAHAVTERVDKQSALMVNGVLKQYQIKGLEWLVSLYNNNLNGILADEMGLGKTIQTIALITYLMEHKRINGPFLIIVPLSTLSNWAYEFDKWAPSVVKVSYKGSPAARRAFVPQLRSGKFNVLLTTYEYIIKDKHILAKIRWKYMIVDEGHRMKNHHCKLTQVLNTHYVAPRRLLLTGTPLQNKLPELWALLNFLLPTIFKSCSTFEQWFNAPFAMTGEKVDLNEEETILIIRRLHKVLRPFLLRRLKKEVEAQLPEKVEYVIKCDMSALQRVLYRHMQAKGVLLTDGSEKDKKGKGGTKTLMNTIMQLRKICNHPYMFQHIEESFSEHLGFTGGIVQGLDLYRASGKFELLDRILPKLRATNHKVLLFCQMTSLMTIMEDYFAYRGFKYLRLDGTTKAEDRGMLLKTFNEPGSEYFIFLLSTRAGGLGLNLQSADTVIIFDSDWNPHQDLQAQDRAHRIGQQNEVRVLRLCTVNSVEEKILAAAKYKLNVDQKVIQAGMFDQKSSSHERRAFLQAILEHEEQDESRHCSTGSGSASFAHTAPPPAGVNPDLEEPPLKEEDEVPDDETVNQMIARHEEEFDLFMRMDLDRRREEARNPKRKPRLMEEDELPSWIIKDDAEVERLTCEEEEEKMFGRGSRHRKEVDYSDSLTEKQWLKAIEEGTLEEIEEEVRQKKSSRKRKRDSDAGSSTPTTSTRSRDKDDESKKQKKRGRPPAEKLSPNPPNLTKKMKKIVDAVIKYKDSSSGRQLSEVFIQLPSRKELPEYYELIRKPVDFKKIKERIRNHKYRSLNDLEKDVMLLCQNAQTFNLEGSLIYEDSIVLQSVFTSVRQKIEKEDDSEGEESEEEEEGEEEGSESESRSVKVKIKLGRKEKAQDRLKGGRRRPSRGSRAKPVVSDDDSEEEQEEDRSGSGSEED
Sequence of Histone acetyltransferase KAT2B (Q92831 whole entry): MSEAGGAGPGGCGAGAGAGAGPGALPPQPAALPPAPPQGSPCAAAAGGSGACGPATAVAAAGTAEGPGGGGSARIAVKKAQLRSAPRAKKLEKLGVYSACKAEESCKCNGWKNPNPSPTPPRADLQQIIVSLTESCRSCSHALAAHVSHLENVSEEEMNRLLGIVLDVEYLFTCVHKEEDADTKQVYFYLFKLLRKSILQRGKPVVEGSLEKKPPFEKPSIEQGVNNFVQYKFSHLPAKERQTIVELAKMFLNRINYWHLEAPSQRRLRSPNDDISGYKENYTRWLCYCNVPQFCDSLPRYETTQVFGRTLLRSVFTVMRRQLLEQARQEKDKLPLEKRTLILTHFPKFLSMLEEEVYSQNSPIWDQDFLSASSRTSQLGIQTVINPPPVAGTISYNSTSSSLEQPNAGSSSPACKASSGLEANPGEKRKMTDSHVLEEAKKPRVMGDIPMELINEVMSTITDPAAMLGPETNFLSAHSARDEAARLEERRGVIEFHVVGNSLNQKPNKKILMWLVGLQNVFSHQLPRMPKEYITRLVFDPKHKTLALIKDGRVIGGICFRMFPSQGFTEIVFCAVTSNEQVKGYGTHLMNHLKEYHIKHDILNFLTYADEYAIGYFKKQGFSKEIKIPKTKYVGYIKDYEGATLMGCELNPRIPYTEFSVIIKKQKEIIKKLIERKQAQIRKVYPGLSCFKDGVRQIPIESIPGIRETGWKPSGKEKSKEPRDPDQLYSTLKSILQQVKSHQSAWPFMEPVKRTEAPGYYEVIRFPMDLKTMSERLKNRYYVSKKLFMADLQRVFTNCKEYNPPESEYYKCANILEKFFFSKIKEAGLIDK
Sequence of CREB-binding protein (Q92793 whole entry): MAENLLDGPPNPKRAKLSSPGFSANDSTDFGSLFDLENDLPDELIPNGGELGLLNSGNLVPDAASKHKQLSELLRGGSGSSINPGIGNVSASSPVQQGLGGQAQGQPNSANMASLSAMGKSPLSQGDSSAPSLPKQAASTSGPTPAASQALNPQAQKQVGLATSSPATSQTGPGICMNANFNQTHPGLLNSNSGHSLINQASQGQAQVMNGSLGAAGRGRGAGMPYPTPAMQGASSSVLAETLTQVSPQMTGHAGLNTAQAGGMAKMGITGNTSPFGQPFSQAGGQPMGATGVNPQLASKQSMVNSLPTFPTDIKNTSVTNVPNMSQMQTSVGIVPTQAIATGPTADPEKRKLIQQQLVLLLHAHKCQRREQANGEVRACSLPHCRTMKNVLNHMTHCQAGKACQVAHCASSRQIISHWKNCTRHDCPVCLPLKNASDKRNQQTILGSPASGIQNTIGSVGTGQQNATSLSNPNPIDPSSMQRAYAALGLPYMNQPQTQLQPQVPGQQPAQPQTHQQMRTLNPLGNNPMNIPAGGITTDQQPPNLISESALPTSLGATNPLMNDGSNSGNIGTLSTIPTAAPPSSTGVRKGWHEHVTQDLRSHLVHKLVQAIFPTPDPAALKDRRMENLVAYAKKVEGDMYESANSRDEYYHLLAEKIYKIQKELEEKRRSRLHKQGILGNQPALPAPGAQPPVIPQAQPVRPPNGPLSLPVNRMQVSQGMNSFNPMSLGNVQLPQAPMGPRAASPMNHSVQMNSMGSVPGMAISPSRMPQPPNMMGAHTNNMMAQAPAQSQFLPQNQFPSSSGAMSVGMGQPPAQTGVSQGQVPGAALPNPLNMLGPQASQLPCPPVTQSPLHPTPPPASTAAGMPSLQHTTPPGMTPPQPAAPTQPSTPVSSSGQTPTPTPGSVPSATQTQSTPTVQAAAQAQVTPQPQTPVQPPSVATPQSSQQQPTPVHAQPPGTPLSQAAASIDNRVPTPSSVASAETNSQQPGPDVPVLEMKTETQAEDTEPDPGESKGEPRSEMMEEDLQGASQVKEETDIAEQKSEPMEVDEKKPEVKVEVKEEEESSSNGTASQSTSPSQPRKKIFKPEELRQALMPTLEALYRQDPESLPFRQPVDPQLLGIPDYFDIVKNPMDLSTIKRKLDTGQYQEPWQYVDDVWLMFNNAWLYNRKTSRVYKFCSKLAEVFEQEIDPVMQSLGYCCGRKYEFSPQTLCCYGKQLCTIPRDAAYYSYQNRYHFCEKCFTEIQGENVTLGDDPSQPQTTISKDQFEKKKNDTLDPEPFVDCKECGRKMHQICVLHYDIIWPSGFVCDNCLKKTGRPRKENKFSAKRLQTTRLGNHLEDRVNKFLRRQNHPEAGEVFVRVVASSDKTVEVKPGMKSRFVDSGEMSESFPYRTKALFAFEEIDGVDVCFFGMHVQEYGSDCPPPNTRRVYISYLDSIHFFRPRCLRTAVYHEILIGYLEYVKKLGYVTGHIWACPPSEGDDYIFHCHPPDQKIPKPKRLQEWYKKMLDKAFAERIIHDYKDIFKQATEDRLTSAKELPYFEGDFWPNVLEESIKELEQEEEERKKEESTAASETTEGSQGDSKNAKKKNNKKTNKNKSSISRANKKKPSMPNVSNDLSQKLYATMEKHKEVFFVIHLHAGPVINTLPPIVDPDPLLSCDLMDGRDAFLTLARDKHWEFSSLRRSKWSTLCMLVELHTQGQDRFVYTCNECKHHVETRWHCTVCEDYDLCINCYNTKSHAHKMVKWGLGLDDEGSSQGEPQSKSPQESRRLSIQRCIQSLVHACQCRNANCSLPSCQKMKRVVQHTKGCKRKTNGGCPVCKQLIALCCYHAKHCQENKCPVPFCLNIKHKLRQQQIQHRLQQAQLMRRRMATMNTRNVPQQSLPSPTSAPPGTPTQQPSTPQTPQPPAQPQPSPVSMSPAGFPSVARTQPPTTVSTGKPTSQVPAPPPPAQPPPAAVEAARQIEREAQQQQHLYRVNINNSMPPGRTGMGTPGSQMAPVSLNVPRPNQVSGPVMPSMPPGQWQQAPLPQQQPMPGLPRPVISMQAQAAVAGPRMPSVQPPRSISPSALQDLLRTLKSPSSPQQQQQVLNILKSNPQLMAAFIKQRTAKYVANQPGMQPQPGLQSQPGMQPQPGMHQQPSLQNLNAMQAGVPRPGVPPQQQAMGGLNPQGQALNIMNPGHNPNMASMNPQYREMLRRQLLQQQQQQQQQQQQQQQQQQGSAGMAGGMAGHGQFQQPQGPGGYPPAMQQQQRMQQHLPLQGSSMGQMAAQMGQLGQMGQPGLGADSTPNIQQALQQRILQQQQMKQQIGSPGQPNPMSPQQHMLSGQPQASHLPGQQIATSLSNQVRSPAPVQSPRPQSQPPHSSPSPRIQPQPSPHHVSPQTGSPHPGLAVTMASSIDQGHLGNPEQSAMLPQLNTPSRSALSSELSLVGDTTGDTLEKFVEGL

Cmax [2]: 1800 nM
Tmax [3]: 0.42 h
CL free [4]: 46.7 mL/min/kg
fCmax [6]: 0.3 µM
AUC(0-inf) [7]: 49 µM·h
fraction unbound [9]: 0.07
pIC50 [10]: < 4.70
AUC(0-inf) [11]: 101 µM·h
AUC at 24 h [12]: 49 µM·h
predicted hepatic clearance [13]: 10 mL/min/kg
Cmax [15]: 5900 nM
Tmax [16]: 1.2 h
bioavailability [17]: 76%
pIC50 [18]: < 4.70
pIC50 [21]: < 4.70
Cmax [22]: 2900 nM
predicted hepatic clearance [23]: 20 mL/min/kg
Vd [24]: 1.3 L/kg
AUC(0-inf) [25]: 28 µM·h
concentration at 24 h [29]: 220 nM
QH [30]: 36%
QH [34]: 6%
Tmax [35]: 1.3 h
fAUC [36]: 3 µM·h
pIC50 (CREB-binding protein): < 4.70
AUC(0-inf) [38]: 9.1 µM·h
SMILES: Cc1noc2c1-c1ccccc1C(c1ccc(Cl)cc1)=N[C@H]2CC(N)=O [PELABRESIB]
Activity [1]: Toxic
inhibition (MV4-11 [5]): Active
Activity [8]: Toxic
inhibition in vivo at 60 mg/kg (MV4-11 [14]): 74%
Activity (MV4-11 [19]): Active
inhibition (MV4-11 [20]): inactive
inhibition (MV4-11 [26]): inactive
Activity [27]: Toxic
Activity [28]: Toxic
Activity [31]: Non-Toxic
inhibition in vivo at 30 mg/kg (MV4-11 [32]): 41%
inhibition in vivo at 30 mg/kg (MV4-11 [33]): 80%
Activity [37]: Toxic
